Experimental data as given in ChEMBL document CHEMBL4219167, “Disulfiram-based disulfides as narrow-spectrum antibacterial agents” (Bioorg Med Chem Lett, 2018).

Tests used:
Staphylococcus aureus [1] = assay: Antibacterial activity against methicillin-resistant Staphylococcus aureus COL after 20 hrs by broth microdilution assay; format: functional
Staphylococcus aureus [2] = assay: Antibacterial activity against vancomycin-intermediate resistant Staphylococcus aureus AR-217 after 20 hrs by broth microdilution assay; format: functional; conditions: AR-217, 20 h
Staphylococcus aureus [3] = assay: Antibacterial activity against vancomycin-resistant Staphylococcus aureus HIP14300 after 20 hrs by broth microdilution assay; format: functional; conditions: HIP14300, 20 h
[4] = test system: Staphylococcus epidermidis; assay: Antibacterial activity against vancomycin-intermediate resistant Staphylococcus epidermidis NRS6 after 20 hrs by broth microdilution assay; format: functional; conditions: NRS6, 20 h
Streptococcus pyogenes = assay: Antibacterial activity against Streptococcus pyogenes H293 after 20 hrs by broth microdilution assay; format: functional; conditions: H293, 20 h
Streptococcus agalactiae = assay: Antibacterial activity against Streptococcus agalactiae SGBS005 after 20 hrs by broth microdilution assay; format: functional; conditions: SGBS005, 20 h
Streptococcus pneumoniae = assay: Antibacterial activity against Streptococcus pneumoniae TCH8431 after 20 hrs by broth microdilution assay; format: functional; conditions: TCH8431, 20 h
Enterococcus faecium = assay: Antibacterial activity against vancomycin-resistant Enterococcus faecium ATCC 700221 after 20 hrs by broth microdilution assay; format: functional; conditions: ATCC 700221, 20 h
Procedure, shortened: (§1)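 Brain heart infusion broth at 37°C; E. faecium under 5% CO2. Cells at 0.5 McFarland are diluted 1:100 and exposed to serial dilutions (DMSO stocks 1 mM or 1 mg/mL; controls in water).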

Bacillus anthracis [5] = assay: Antibacterial activity against Bacillus anthracis Ames 35 after 20 hrs by broth microdilution assay; format: functional; conditions: Ames 35, 20 h
Bacillus anthracis [6] = assay: Antibacterial activity against Bacillus anthracis Sterne 34F2 after 20 hrs by broth microdilution assay; format: functional; conditions: Sterne 34F2, 20 h
Bacillus anthracis [7] = assay: Antibacterial activity against Bacillus anthracis UM23-1 after 20 hrs by broth microdilution assay; format: functional; conditions: UM23-1, 20 h
Bacillus anthracis [8] = assay: Antibacterial activity against Bacillus anthracis Weybridge after 20 hrs by broth microdilution assay; format: functional
Francisella tularensis = assay: Antibacterial activity against Francisella tularensis Utah 112 after 20 hrs by broth microdilution assay; format: functional; conditions: Utah 112, 20 h
Yersinia pestis [9] = assay: Antibacterial activity against Yersinia pestis Kim D2 after 20 hrs by broth microdilution assay; format: functional; conditions: Kim D2, 20 h
Yersinia pestis [10] = assay: Antibacterial activity against Yersinia pestis Kuma D7 after 20 hrs by broth microdilution assay; format: functional; conditions: Kuma D7, 20 h
Bacillus cereus = assay: Antibacterial activity against Bacillus cereus Gibson 971 after 20 hrs by broth microdilution assay; format: functional; conditions: Gibson 971, 20 h
Corynebacterium striatum = assay: Antibacterial activity against Corynebacterium striatum FS-1 after 20 hrs by broth microdilution assay; format: functional; conditions: FS-1, 20 h
Listeria monocytogenes = assay: Antibacterial activity against Listeria monocytogenes Gibson after 20 hrs by broth microdilution assay; format: functional; procedure, shortened: as §1
Micrococcus luteus = assay: Antibacterial activity against Micrococcus luteus SK58 after 20 hrs by broth microdilution assay; format: functional; conditions: SK58, 20 h
Rhodococcus erythropolis = assay: Antibacterial activity against Rhodococcus erythropolis SK121 after 20 hrs by broth microdilution assay; format: functional; conditions: SK121, 20 h
Procedure, shortened: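 R. erythropolis grown in brain heart infusion broth at 30°C. A 0.5 McFarland suspension diluted 1:100 is treated with serial dilutions from 1 mM or 1 mg/mL DMSO stocks; control antibiotics are in water.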

Acinetobacter baumannii = assay: Antibacterial activity against Acinetobacter baumannii AB5075 after 20 hrs by broth microdilution assay; format: functional; conditions: AB5075, 20 h
Brucella neotomae = assay: Antibacterial activity against Brucella neotomae 5K33 after 20 hrs by broth microdilution assay; format: functional; conditions: 5K33, 20 h
Burkholderia multivorans = assay: Antibacterial activity against Burkholderia multivorans CF2 after 20 hrs by broth microdilution assay; format: functional; conditions: CF2, 20 h
Procedure, shortened: (§2)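 Medium is tryptic soy broth, 37°C. Overnight culture is adjusted to 0.5 McFarland, diluted 1:100 and exposed to serial dilutions (test agents from 1 mM or 1 mg/mL DMSO stocks; control antibiotics in water). Incubation lasts 20 h. MIC is the lowest concentration with no visible growth.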

Burkholderia cepacia = assay: Antibacterial activity against Burkholderia cepacia UCB 717 after 20 hrs by broth microdilution assay; format: functional; conditions: UCB 717, 20 h; procedure, shortened: as §2
Citrobacter freundii = assay: Antibacterial activity against Citrobacter freundii 4_7_47CFAA after 20 hrs by broth microdilution assay; format: functional
Procedure, shortened: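 Brucella broth, 37°C, 5% CO2. Inoculum is 0.5 McFarland diluted 1:100, with serial drug dilutions from DMSO stocks (1 mM or 1 mg/mL) and control antibiotics in water.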

Escherichia coli = assay: Antibacterial activity against Escherichia coli DC10B after 20 hrs by broth microdilution assay; format: functional; procedure, shortened: as §2
Klebsiella pneumoniae = assay: Antibacterial activity against Klebsiella pneumoniae 700603 after 20 hrs by broth microdilution assay; format: functional; conditions: Klebsiella pneumoniae, 700603, 20 h; procedure, shortened: as §2
Proteus mirabilis = assay: Antibacterial activity against Proteus mirabilis HM-752 after 20 hrs by broth microdilution assay; format: functional; conditions: HM-752, 20 h; procedure, shortened: as §2
Pseudomonas aeruginosa = assay: Antibacterial activity against Pseudomonas aeruginosa ATCC 15442 after 20 hrs by broth microdilution assay; format: functional; conditions: ATCC 15442, 20 h; procedure, shortened: as §2
Salmonella typhi = assay: Antibacterial activity against Salmonella typhi Ty2 after 20 hrs by Todd Hewitt broth broth microdilution method; format: functional, Salmonella enterica subsp. enterica serovar Typhi str. Ty2; conditions: Salmonella enterica
Yersinia enterocolitica = assay: Antibacterial activity against Yersinia enterocolitica WA-314 after 20 hrs by broth microdilution assay; format: functional; conditions: WA-314, 20 h
Procedure, shortened: (§3)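 Yersinia cultured in tryptic soy broth at 28°C. A 0.5 McFarland suspension diluted 1:100 receives serial dilutions of agents from 1 mM or 1 mg/mL DMSO stocks; control antibiotics are in water.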

Shigella dysenteriae = assay: Antibacterial activity against Shigella dysenteriae Newcastle 1934 after 20 hrs by broth microdilution assay; format: functional; conditions: Newcastle 1934, 20 h; procedure, shortened: as §2
Vibrio cholerae = assay: Antibacterial activity against Vibrio cholerae TS D4 after 20 hrs by Todd Hewitt broth broth microdilution method; format: functional; conditions: TS D4, 20 h
[11] = test system: Yersinia pseudotuberculosis; assay: Antibacterial activity against Yersinia pseudotuberculosis P61 after 20 hrs by broth microdilution assay; format: functional; conditions: P61, 20 h; procedure, shortened: as §3
HepG2 = assay: Cytotoxicity against human HepG2 cells assessed as reduction in cell viability after 72 hrs by MTT assay; format: cell-based; conditions: HepG2, 72 h

CCN(CC)C(=S)SSC
1 µM: MIC (Bacillus cereus)
4 µM: MIC (Bacillus anthracis [5]) | MIC (Bacillus anthracis [6]) | MIC (Bacillus anthracis [8])
32 µM: MIC (Staphylococcus aureus [1]) | MIC [4] | MIC (Streptococcus pyogenes) | MIC (Francisella tularensis) | MIC (Listeria monocytogenes) | MIC (Micrococcus luteus) | MIC (Burkholderia multivorans) | MIC (Vibrio cholerae)
2 µM: MIC (Bacillus anthracis [7])
> 32 µM: MIC (Streptococcus agalactiae) | MIC (Streptococcus pneumoniae) | MIC (Enterococcus faecium) | MIC (Corynebacterium striatum) | MIC (Acinetobacter baumannii) | MIC (Brucella neotomae) | MIC (Burkholderia cepacia) | MIC (Citrobacter freundii) | MIC (Escherichia coli) | MIC (Klebsiella pneumoniae) | MIC (Proteus mirabilis) | MIC (Pseudomonas aeruginosa) | MIC (Salmonella typhi) | MIC (Yersinia enterocolitica) | MIC (Shigella dysenteriae) | MIC [11]
16 µM: MIC (Staphylococcus aureus [3]) | MIC (Yersinia pestis [9]) | MIC (Yersinia pestis [10]) | MIC (Rhodococcus erythropolis)
8 µM: MIC (Staphylococcus aureus [2])

CCCCCCCCCCSSC(=S)N(CC)CC
4 µM: MIC (Streptococcus pyogenes) | MIC (Streptococcus pneumoniae)
32 µM: MIC (Staphylococcus aureus [3])
16 µM: MIC (Staphylococcus aureus [1]) | MIC (Staphylococcus aureus [2]) | MIC [4] | MIC (Streptococcus agalactiae) | MIC (Enterococcus faecium)

CCCCCCCCCSSC(=S)N(CC)CC
16 µM: MIC (Staphylococcus aureus [3])
8 µM: MIC (Staphylococcus aureus [1]) | MIC (Staphylococcus aureus [2]) | MIC (Streptococcus pyogenes) | MIC (Streptococcus pneumoniae) | MIC (Enterococcus faecium)
4 µM: MIC [4]
55 µM: IC50 (HepG2)
32 µM: MIC (Streptococcus agalactiae)

CCCCSSC(=S)N(CC)CC [BUTYL DIETHYLCARBAMO(DITHIOPEROXO)THIOATE]
> 32 µM: MIC (Streptococcus agalactiae) | MIC (Streptococcus pneumoniae) | MIC (Enterococcus faecium)
16 µM: MIC (Staphylococcus aureus [1]) | MIC (Staphylococcus aureus [2]) | MIC (Staphylococcus aureus [3])
32 µM: MIC [4] | MIC (Streptococcus pyogenes)

O=C(O)c1cn(C2CC2)c2cc(N3CCNCC3)c(F)cc2c1=O [CIPROFLOXACIN]
≤ 0.5 µM: MIC (Francisella tularensis) | MIC (Yersinia pestis [9]) | MIC (Yersinia pestis [10]) | MIC (Rhodococcus erythropolis) | MIC (Acinetobacter baumannii) | MIC (Citrobacter freundii) | MIC (Escherichia coli) | MIC (Proteus mirabilis) | MIC (Salmonella typhi) | MIC (Vibrio cholerae) | MIC [11]
8 µM: MIC (Burkholderia multivorans)
> 32 µM: MIC (Corynebacterium striatum)

CCN(CC)C(=S)SSC1CCCCC1 [CYCLOHEXYL DIETHYLCARBAMO(DITHIOPEROXO)THIOATE]
> 32 µM: MIC (Streptococcus agalactiae) | MIC (Streptococcus pneumoniae) | MIC (Enterococcus faecium)
32 µM: MIC (Staphylococcus aureus [1]) | MIC (Staphylococcus aureus [3]) | MIC [4]
16 µM: MIC (Staphylococcus aureus [2]) | MIC (Streptococcus pyogenes)

CCN(CC)C(=S)SSC(C)C [ISOPROPYL DIETHYLCARBAMO(DITHIOPEROXO)THIOATE]
> 32 µM: MIC (Staphylococcus aureus [1]) | MIC (Staphylococcus aureus [3]) | MIC [4] | MIC (Streptococcus agalactiae) | MIC (Streptococcus pneumoniae) | MIC (Enterococcus faecium)
32 µM: MIC (Staphylococcus aureus [2]) | MIC (Streptococcus pyogenes)
